In the library only some 2.1% were active in any assay of this set; here they are far more common.
UCH37 inh = inhibitors of human deubiquitinating enzyme UCH37; Q9Y5K5; purified proteasome/UCH37, Ub-AMC cleavage fluorescence; inhibition, % (test concentration not listed); 0.33% of 330,000 active; AID 588478;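 active means mean inhibition over replicate wells above about 20%, limit read from the data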;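 further: 0% = compound-free wells with enzyme and 100% = wells lacking proteasome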
Target sequence (Q9Y5K5 whole entry, looked up): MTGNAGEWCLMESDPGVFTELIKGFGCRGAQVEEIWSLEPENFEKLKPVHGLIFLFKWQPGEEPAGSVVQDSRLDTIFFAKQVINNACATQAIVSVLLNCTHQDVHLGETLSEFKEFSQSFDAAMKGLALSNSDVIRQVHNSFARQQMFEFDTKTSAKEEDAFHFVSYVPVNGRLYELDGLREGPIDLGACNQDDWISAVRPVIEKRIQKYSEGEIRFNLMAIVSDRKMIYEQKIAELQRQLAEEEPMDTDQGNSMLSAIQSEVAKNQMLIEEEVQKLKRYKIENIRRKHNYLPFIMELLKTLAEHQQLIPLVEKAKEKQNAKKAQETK
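System: Proteasome-associated human UCH37 deubiquitinase; Input: 0.15 nM proteasome in added enzyme buffer; Also added: Ub-AMC substrate from 1 µM stock; Incubation: 30 min compound-proteasome preincubation then 25 min substrate reaction, room temperature; Detection: fluorescence, ex 355 nm, em 460 nm; Read-out: % inhibition of Ub-AMC cleavage fluorescence; Benchmarks: no-proteasome and no-compound wells.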
PfG6PD inh = PfG6PD (Plasmodium falciparum) enzyme inhibition. PfGluPho enzyme, NADPH resazurin-diaphorase fluorescence. inhibition, % at 20 µM. 0.78% of 350,000 active. AID 504690;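 active means inhibition reaching at least a set limit at 20 µM in the primary screen, cut at about 59% in these data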;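 further: 0% = DMSO wells with substrate and 100% = DMSO wells lacking glucose-6-phosphate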
Cardio protect = protects H9c2 cardiomyocytes from peroxide injury. H2O2 injury protection, ATPLite, 2 h. protection from H2O2 cell death, % at 20 µM. 0.63% of 360,000 active. AID 588492;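 active means compounds giving at least 50% protection of heart cells from peroxide-induced death in the single-dose screen, raw or plate-pattern-corrected value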;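 further: 0% = DMSO wells with peroxide and 100% = DMSO wells without peroxide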
aDG glyco act = alpha-DG glycosylation activation. 0.22% of 360,000 active. activation, % at 10 µM. Pro5-aDG cells, alpha-DG glycosylation AlphaScreen (IIH6); 0% Pro5, 100% B10-LARGE cell signal;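 active means activation of at least 8% versus controls, or a plate z-score of at least 8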;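 further: Pro5 are CHO cells carrying HIG-tagged alpha-DG that lacks glycosylation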
Beta2AR agonist = activates human beta-2 adrenergic receptor causing internalization. P07550. Am2.2-beta2AR cells, FAP receptor internalization, flow cytometry. response, % (test concentration not listed). 0.43% of 340,000 active. AID 504454;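 active means response above a set limit, near 3 SD of response in nonfluorescent compounds, cut at about 42% in these data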
HKDC1 inhibitor = blocks human hexokinase HKDC1 activity; Q2TB90; recombinant HKDC1, G6PDH/diaphorase resazurin coupled fluorescence; inhibition, % at 20 µM; 0.16% of 340,000 active; AID 493160;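 active means inhibition above about 35% when tested at 20 µM, limit read from the data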;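 further: plate controls were DMSO wells with enzyme for no effect and DMSO wells lacking enzyme for full effect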
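Assay system – recombinant HKDC1 (HK5) hexokinase enzyme, produced in-house · Input – HKDC1 at 5 µg/mL · Reagent – glucose plus 1 mM ATP as hexokinase substrates · Timing – 90 min reaction incubation at room temperature, dark · Measured by – G6PDH/diaphorase-coupled fluorescence, 1 mM NADP, 100 µM resazurin, 525/613 nm · Benchmarks – DMSO-enzyme wells negative, buffer-substituted wells positive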
aDG glyco conf = confirmation of alpha dystroglycan glycosylation activators | 17% of 600 active | Pro5-aDG cells, alpha-DG glycosylation, IIH6 AlphaLISA; scaled to LARGE-overexpressing B10 cells as 100% | shares compounds with aDG glyco act | activation, % at 10 µM (by protocol);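 active means activation of at least 7% in one or more replicates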;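 further: cells exposed to compound for two days before detection; 0% = DMSO-treated Pro5 cells and 100% = DMSO-treated B10-LARGE cells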
The depositor's hits bear a star; i = inactive; nt = no result shown.

SMILES	UCH37 inh	PfG6PD inh	Cardio protect	aDG glyco act	Beta2AR agonist	HKDC1 inhibitor	aDG glyco conf
COC(=O)c1nn(-c2ccccc2)c(Cl)c1C=NO	3	nt	nt	nt	nt	nt	nt
C=CCN(CC=C)Cc1cc(=O)oc2ccc3ccccc3c12	nt	nt	-2	0	nt	nt	nt
C=CCNCC(=O)N1N=C(c2ccc3ccccc3c2)CC1c1ccc(OC)cc1 (stereo not drawn)	-4	18	-11	5.8*	5	6	1
CCOC(=O)C(C#N)=NNc1cc(Cl)ccc1OC	-2	nt	nt	nt	nt	nt	nt
O=C(COc1ccc(-c2ccccc2)cc1)NNC(=O)Nc1ccccc1	4	-11	-4	17*	3	-6	1
O=C(c1ccco1)N1CCN(CCCCN2C(=O)c3ccccc3C2=O)CC1	4	-1	-4	0	0	-1	nt
Cc1nnc(NN=CC(C)c2ccccc2)[nH]c1=O (stereo not drawn)	6	nt	nt	nt	nt	nt	nt
Cc1cc(C)n(-c2nc(NCCCN(C)C)c3c4c(sc3n2)CCCC4)n1	-6	8	-9	2.7*	20	-3	11*
CCOC(=O)CSc1ccc2nnc(-c3cccs3)n2n1	5	48	34	9.1*	6	-1	0
CC(CCc1ccccc1)NC(=O)CN1CCN(Cc2ccccc2)C1=O (stereo not drawn)	0	4	1	0	-1	-6	nt
Cc1ccc(S(=O)(=O)Nc2cccc3ncccc23)cc1	2	-21	4	0	4	-1	nt
C=CCNC(=S)N/N=C/c1ccc(OCc2ccccc2Cl)cc1	nt	5	-22	6.5*	7	-16	0
O=C(CCN1CCCCC1)c1ccccc1	2	2	7	4.7*	33	-4	0
Cc1c(C(=O)N(Cc2ccc(Cl)cc2)C2CCS(=O)(=O)C2)oc2ccccc12 (stereo not drawn)	2	12	1	2.3*	-15	0	-1
CC1(C(=O)Nc2ccc3c(c2)OCCO3)CSCC(=O)N1C1CC1 (stereo not drawn)	nt	nt	nt	8.6*	nt	nt	1
CCN1CCCC1CNC(=O)C(=O)NC (stereo not drawn)	3	2	8	0	-6	-1	nt
Cc1nc2ccc(N=NC3=C(O)CC(C)(C)CC3=O)cc2s1	17	10	12	0	-23	-6	nt
CCSc1nnc(SCC(=O)c2c(N)n(C)c(=O)n(C)c2=O)s1	0	-11	-10	4.2*	0	4	-1
COc1ccc(CNC(=O)CNC(C)c2ccc(F)cc2)cc1 (stereo not drawn)	6	-8	-1	0	9	-4	nt
Cc1ccc(NC(=O)COc2ccc(C=NNC(=O)c3cccnc3)cc2)cc1C	-58	nt	nt	nt	nt	nt	nt
Cn1c(=N)n(CC(=O)c2ccc(F)cc2)c2ccccc21	5	11	-9	3.8*	-7	-5	3
CC(=NNC(=O)CCC(=O)NCc1ccccc1)c1ccc([N+](=O)[O-])cc1	4	nt	nt	nt	nt	nt	nt
O=C(CN1C(=O)c2ccc(Br)cc2C1=O)NCC1CCCO1 (stereo not drawn)	0	-7	4	5.5*	-2	-6	1
CCOC(=O)c1ccc(N=C2C(=S)N(c3ccc(C(=O)OCC)cc3)C(=N)N2N=Cc2ccccc2)cc1	6	nt	nt	nt	nt	nt	nt
COc1ccc(OC)c(-c2csc(NC(=O)CSc3ccc(Br)cc3)n2)c1	5	16	-4	0	0	-8	nt
SMILES	UCH37 inh	PfG6PD inh	Cardio protect	aDG glyco act	Beta2AR agonist	HKDC1 inhibitor	aDG glyco conf
CC(C)NC(=S)N/N=C1\CCCCC1C1CCCCC1 (stereo not drawn)	nt	5	-20	7.2*	18	-1	0
Cc1c(Cl)ccc2c(C(N)=O)cc(-c3ccccn3)nc12	3	6	-22	4.1*	5	-4	1
Cn1cnc([N+](=O)[O-])c1Oc1ccc2ccccc2c1	3	13	-1	4.7*	15	31	-1
Clc1ccc(SCc2cc(N3CCOCC3)nc(-c3ccccn3)n2)cc1	0	0	-3	8.5*	-4	0	4.0*
COc1ccc(S(=O)(=O)N(CC(=O)NN=Cc2ccc(C(=O)O)cc2)Cc2ccccc2)cc1OC	6	nt	nt	nt	nt	nt	nt
O=C(COc1ccc(-c2ccccc2)cc1)Nc1cccnc1	2	0	-26	4.6*	-6	-2	-1
CCCC(=O)N(Cc1cc(=O)[nH]c2ccccc12)c1ccccc1	1	-9	-2	5.6*	3	3	1
Cc1ccc2[nH]c(=O)c(CN(Cc3cccs3)S(=O)(=O)c3ccc4c(c3)OCCO4)cc2c1	2	5	-5	0	-8	-13	nt
CC(=O)Nc1ccc(NC(=O)CSc2ncc(C(=O)Nc3ccc(F)cc3)c(=O)n2C)cc1	-4	-9	0	1	1	1	nt
O=C(CCc1ccccc1)NC(NC(=S)Nc1cccc(Cl)c1)C(Cl)(Cl)Cl (stereo not drawn)	1	-6	-14	7.2*	0	16	0
C=CCc1c(C)nc(C)nc1NN=Cc1ccc(F)cc1	10	nt	nt	nt	nt	nt	nt
Clc1ccccc1Nc1nc(NCc2ccccc2)nc2ccsc12	nt	nt	-24	6.4*	nt	nt	0
O=C(N[C@@H]1CCC(=O)N(CC[C@H](Sc2ccc(Br)cc2)c2ccccc2)CC1)OCc1ccccc1	1	13	-15	9.1*	6	4	1
CC(=O)Oc1ccc(N(C(C)=O)S(=O)(=O)c2ccc(C)cc2C)c2ccccc12	7	13	-9	4.9*	6	14	3
CCOc1ccc(/C=N/NC(=O)c2ccc(Cn3cc([N+](=O)[O-])cn3)o2)cc1	nt	-26	-14	0	15	-6	nt
O=C(CNC(=O)C1COc2ccccc2O1)N/N=C/c1ccc([N+](=O)[O-])cc1 (stereo not drawn)	nt	17	2	0	2	-3	nt
O=S(=O)(c1cc(C(F)(F)F)ccc1Cl)N1CCN(c2ncnc3ccccc23)CC1	0	-3	-14	4.5*	-13	1	0
Cc1cc(C)n(-c2nc(NCCN(C)C)c3c4c(sc3n2)CCCC4)n1	4	11	-16	0	38	3	nt
CCCn1c(-c2cccs2)nc2nc3ccccc3nc21	i	18	4	0	-23	-5	nt
COc1ccc(C(=NOC(C)=O)c2nccc3cc(OC)c(OC)cc23)cc1OC	7	nt	nt	nt	nt	nt	nt
CCC(c1nnnn1-c1c(C)cccc1C)N1CCN(c2ccc(C(F)(F)F)cc2[N+](=O)[O-])CC1 (stereo not drawn)	nt	nt	nt	7.6*	nt	nt	-1
O=C(NN=Cc1ccccc1C(=O)O)c1ccccc1Br	0	nt	nt	nt	nt	nt	nt
CCCCOc1ccc(C(=O)Nc2cccc(C)n2)cc1	1	10	-19	6.3*	-12	1	-1
Cc1sc2nc(CC(=O)NN)[nH]c(=O)c2c1C	2	19	37	0	1	-6	nt
O=C(Nc1ccc(F)cc1)c1ccc2ncsc2c1	-2	2	-1	0	-3	-1	nt
CCNC(=O)/N=C1/NC(=O)C(C(C)C)O1 (stereo not drawn)	4	-1	8	22*	-3	-4	-1

Compound activity as filed in PubChem.
